Experimental data published in publication PMC10286098 (ACS Omega, 2023).
Several values for one entry are separate records, joined by “and”; a condition that tells them apart may be missing. Equal entries are not always repeated. Where two headings read alike, the source gives them in different places.

Assays:
hDHODH = hDHODH (Homo sapiens, UniProt Q02127); assay: hDHODH fluorescence-based; assay type: biochemical; details: for IC50: IC50 over hDHODH, fluorescence-based assay, 10-dose, 3-fold dilution from 10 μM; for fold of the reported DHODH inhibitory activity of Leflunomide: versus Leflunomide 600 nM
Chain of hDHODH (Q02127 whole entry): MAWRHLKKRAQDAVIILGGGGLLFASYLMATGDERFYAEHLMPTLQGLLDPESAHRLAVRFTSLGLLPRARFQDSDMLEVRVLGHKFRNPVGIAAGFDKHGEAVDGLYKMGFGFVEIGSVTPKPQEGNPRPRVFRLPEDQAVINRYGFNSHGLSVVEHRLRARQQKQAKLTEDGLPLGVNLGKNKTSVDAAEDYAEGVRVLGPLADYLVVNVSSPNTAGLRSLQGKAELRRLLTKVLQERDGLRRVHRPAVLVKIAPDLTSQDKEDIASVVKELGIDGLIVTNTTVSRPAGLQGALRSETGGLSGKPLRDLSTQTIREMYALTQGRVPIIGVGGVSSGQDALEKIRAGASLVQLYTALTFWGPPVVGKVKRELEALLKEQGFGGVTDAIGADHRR
How it was run: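 Contract-run assay in which human DHODH oxidizes L-DHO to orotate, coupled to resazurin conversion to resorufin. Test compounds were run as 10 doses in singlet, with 3-fold dilutions from 10 μM. Reactions ran 60 min at room temperature. Orotate stop mix (5 mM final) was added, then resorufin fluorescence was read.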

MRC-5 cells = details: MRC-5 normal lung cells, WST-1, mean ± standard error
[1] = A549 cells, WST-1, 24 h, mean ± standard error
[2] = H1299 cells, WST-1, 24 h, mean ± standard error
[3] = H1975 cells, WST-1, 24 h, mean ± standard error

Row | SMILES | TC50 (A549 cells; [1]) [µM] | TC50 (H1299 cells; [2]) [µM] | TC50 (H1975 cells; [3]) [µM] | IC50 (hDHODH) | fold of the reported DHODH inhibitory activity of Leflunomide (hDHODH) [fold] | TC50 (MRC-5 cells) | TC50 (A549 cells) | TC50 (H1299 cells) | TC50 (H1975 cells) | decrease of cell viability (A549 cells; A549, 100 μM, 24 h, preliminary screening (Figure S1)) | decrease of cell viability (H1299 cells; H1299, 100 μM, 24 h, preliminary screening (Figure S1)) | decrease of cell viability (H1975 cells; H1975, 100 μM, 24 h, preliminary screening (Figure S1))
1 | COc1ccc(Nc2ccc3[nH]cc(C(=O)Nc4cccc(C(F)(F)F)c4)c3c2)cc1OC [compound 5b, 5-((3,4-Dimethoxyphenyl)amino)-N-(3-(trifluoromethyl)phenyl)-1H-indole-3-carboxamide] | 19 ± 0.4 | 16 ± 0.6 | 25 ± 5.0 | – | – | – | – | – | – | – | – | –
2 | O=C(Nc1cccc(C(F)(F)F)c1)c1c[nH]c2ccc(Nc3cccc([N+](=O)[O-])c3)cc12 [5d, 5-((3-Nitrophenyl)amino)-N-(3-(trifluoromethyl)phenyl)-1H-indole-3-carboxamide] | 16 ± 0.4 | 18 ± 0.5 | 29 ± 4.0 | – | – | – | – | – | – | – | – | –
3 | O=C(Nc1cccc(C(F)(F)F)c1)c1c[nH]c2ccc(Br)cc12 [compound 3, 5-Bromo-N-(3-(trifluoromethyl)phenyl)-1H-indole-3-carboxamide] | 22 ± 1.0 | 27 ± 0.8 | 28 ± 2.0 | 0.195 µM | 3 | 45 ± 8.0 µM | – | – | – | – | – | –
4 | Cc1oncc1C(=O)Nc1ccc(C(F)(F)F)cc1 [Leflunomide, reference compound] | – | – | – | – | – | 300 < μM | 100 < TC50 <300 μM | 300 < μM | 100 < μM | – | – | –
5 | COc1ccc(-c2ccc3[nH]cc(C(=O)Nc4cccc(C(F)(F)F)c4)c3c2)cc1 [4b, 5-(4-Methoxyphenyl)-N-(3-(trifluoromethyl)phenyl)-1H-indole-3-carboxamide] | 17 ± 0.5 | 17 ± 0.3 | 35 ± 4.0 | – | – | – | – | – | – | – | – | –
6 | CNC(=O)c1cc(Oc2ccc(NC(=O)Nc3ccc(Cl)c(C(F)(F)F)c3)c(F)c2)ccn1 [Regorafenib, reference compound] | 13 ± 0.8 | 10 ± 0.4 | 16 ± 0.5 | – | – | 18 ± 2.0 µM | – | – | – | more than 50% | more than 50% | more than 50%
7 | O=C(Nc1cccc(C(F)(F)F)c1)c1c[nH]c2ccc(-c3cccc(CN4CCOCC4)c3)cc12 [compound 4a, 5-(3-(Morpholinomethyl)phenyl)-N-(3-(trifluoromethyl)phenyl)-1H-indole-3-carboxamide] | 13 ± 0.3 | 13 ± 0.1 | 23 ± 2.0 | 1.2 µM and 1.21 µM | – | 17 ± 3.0 µM | – | – | – | – | – | –
8 | O=C(Nc1cccc(C(F)(F)F)c1)c1c[nH]c2ccc(Nc3ccc([N+](=O)[O-])cc3)cc12 [compound 5c, 5-((4-Nitrophenyl)amino)-N-(3-(trifluoromethyl)phenyl)-1H-indole-3-carboxamide] | 11 ± 0.5 | 11 ± 0.3 | 15 ± 1.0 | 0.421 µM | 1.5 | 17 ± 0.3 µM | – | – | – | – | – | –
9 | O=C(Nc1cccc(C(F)(F)F)c1)c1c[nH]c2ccc(Nc3ccc(O)cc3)cc12 [5a, 5-((4-Hydroxyphenyl)amino)-N-(3-(trifluoromethyl)phenyl)-1H-indole-3-carboxamide] | 32 ± 0.9 | 33 ± 0.7 | 33 ± 2.0 | – | – | – | – | – | – | – | – | –
